Only some compounds are listed: those with a hit (about 2.1% of all), similar ones and a draw of the others.
b-catenin transl – beta-catenin nuclear translocation modulation; HeLa beta-catenin nuclear translocation, immunofluorescence imaging; nuclear translocation activity, % at 5 µM; 190,000 tested, 0.3% active; AID 1665;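 active = nuclear translocation activity above 50% at 5 µM, with a well cell count of 50 or more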;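 also: per-cell ratio of nuclear to cytoplasmic median beta-catenin stain intensity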
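System: HeLa cells, endogenous beta-catenin; compound dosing: 5 µM primary single dose, 0.1% DMSO, 0.02–20 µM confirmation series; incubation: 24 h compound exposure at 37°C, 5% CO2; signal: beta-catenin immunofluorescence imaging with DAPI; evaluation: % activation, nuclear-to-cytoplasmic median beta-catenin signal ratio per cell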
Hsp70 act – Hsp70 transcriptional activation, primary screen; HeLa Hsp70 promoter luciferase reporter, luminescence; scaled: vehicle 0, proteasome-inhibitor control 100%; activation, % at 10 µM; 200,000 tested, 0.04% active;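 active = activation above the mean across all tested compounds plus 3 SD, cutoff set per campaign, cut at about 5.5% in these data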
Dynein cargo inh – blocks dynein driven cargo transport along microtubules. 3617.4 mouse cells, GR-EGFP nuclear translocation imaging; test concentration mostly 20 µM; stimulated with dexamethasone, 1 µM; stronger effect = lower value. z-score, hits read low. 220,000 tested, 0.47% active. AID 1381;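 active = plate z-score of nuclear minus cytoplasmic receptor signal below a set negative limit, without overly bright fluorescence or cell loss, cut at about -3.5 in these data, passing the limit was not always enough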;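 also: z-score of nuclear minus cytoplasmic ring GR-EGFP intensity difference per well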
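Buffer or medium: tet-free, stripped-serum medium; reagent: dexamethasone at 1.0 µM final, 30 min; incubation: 48 h induction, 1 h compound, 30 min dex at 37 °C; measured by: formaldehyde fixation, Hoechst nuclear stain, 10x automated fluorescence imaging; read-out: nuclear-to-cytoplasmic GR-EGFP distribution per well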
Autophagy mod – modulators of autophagy; calls only at 10 µM (by protocol); MEF GFP-LC3 puncta imaging; test concentration mostly 10 µM; 190,000 tested, 0.98% active;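 active = percentage of spot-positive cells more than 3 SD above its plate mean, without a fluorescence outlier flag or 80% toxicity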
MT stabilizer – microtubule stabilization, imaging screen. % tubulin-high responders, % at 10 µM. HeLa tubulin immunostaining HCS, 24 h; share of cells brighter than vehicle mean+2SD. 200,000 tested, 0.83% active;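 active = plate Z-score above 3 for both tubulin-high and condensed-nucleus cell shares, with cell loss under 80%, at 10 µM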;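 also: anti alpha tubulin signal scored within the nucleus-defined area of each cell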
Of the large screens only hits and unclear results are named; the others gave an inactive call.

CCC1COC(c2cccn2Cc2ccccc2Cl)=N1 (stereo not drawn)	Autophagy mod active
Cc1cc(C)cc(OCC(=O)N(Cc2ccc(N(C)C)cc2)C2CCS(=O)(=O)C2)c1 (stereo not drawn)	none (no result: Hsp70 act, Autophagy mod, MT stabilizer)
COC(=O)c1[nH]c(C)c(/C(O)=C2\C(=O)C(=O)N(CCN3CCOCC3)C2c2ccc(C)o2)c1C (stereo not drawn)	none (no result: Hsp70 act, Autophagy mod, MT stabilizer)
CCN1C(=O)/C(=C/c2ccc(N3CCCC3)cc2)NC1=S	Autophagy mod active
CCOC(=O)c1[nH]c(C)c(C(=O)Nc2ccc(C)c(C)c2)c1C	none
Cn1ncc(N=Cc2c(O)ccc3ccccc23)c1C(=O)Nc1cccc(Cl)c1	Autophagy mod active, MT stabilizer 14.8
COc1ccc(CN2C=C3C(=O)C(C)(OC(=O)C4CCCC4)C(=O)C=C3C=C2c2ccsc2)cc1 (stereo not drawn)	b-catenin transl 50 (no result: Hsp70 act, Autophagy mod, MT stabilizer)
CC(C)(C)C(=O)Cn1ncc(N2CCCC2)c(Br)c1=O	none
Clc1cccc(-c2cc3nc4c(c(N5CCNCC5)n3n2)CCCC4)c1	Autophagy mod active
Cc1ccc(-n2cc(-c3ccccc3)c3c(N4CCOCC4)ncnc32)cc1	Autophagy mod active
c1ccc2c(CNCCN3CCOCC3)cccc2c1	Autophagy mod active
CCOC(=O)c1c2ccc(OCC(=O)NN)cc2n2ccccc12	none
O=[N+]([O-])c1ccc(N/N=C\c2ccccc2OCc2ccccc2)cc1	Autophagy mod active
c1ccc(Nc2nc(NCC3CCCO3)c3ccccc3n2)cc1 (stereo not drawn)	none
Cc1cc(/C=C2/C(=O)N(C)C(=S)N2C)ccc1N1CCCC1	Autophagy mod active
CC(C)c1ccc(/C=N/n2cnnc2)cc1	none (no result: Hsp70 act, Autophagy mod, MT stabilizer)
Cc1ccc(C)c(NC(=S)N(Cc2cccc(Br)c2)CC2CCC(C(=O)O)CC2)c1 (stereo not drawn)	none
O=C(O)CC(NC(=O)Cc1ccc(Cl)cc1)c1ccco1 (stereo not drawn)	none
Cc1cnc(C(=O)Nc2ccccc2-c2nnn(CC(=O)NC3CCCC3)n2)cn1	Autophagy mod active
N#C/C(=C\c1ccc(Cl)cc1)c1nc2ncccc2[nH]1	MT stabilizer 42
COC(=O)C1=C(C)NC(C)=C(C(=O)OC)C1c1cc2ccc(C)cc2[nH]c1=O	MT stabilizer 31
c1ccc2c(NCCCN3CCOCC3)c3ccccc3nc2c1	Autophagy mod active, MT stabilizer 34
COc1ccc(C(=O)Nc2cnn(Cc3c(F)cccc3Cl)c2)cc1OC	none (no result: Hsp70 act, Autophagy mod, MT stabilizer)
N#C/C(=C\C1=C(N2CCOCC2)C(=C/c2cccc([N+](=O)[O-])c2)/CC1)C(=O)Nc1ccccc1F	Autophagy mod active
COc1cc(CN2CCCC(CO)(Cc3cccc(Cl)c3)C2)cc2c1OCO2 (stereo not drawn)	none
CCOc1ccc(OCC)c(NC(=O)CN2CCN(c3cccc(C)c3)C(C)C2)c1 (stereo not drawn)	MT stabilizer 43.4
Cc1cc(C(=O)NCCN2CCN(c3cccc(Cl)c3)CC2)n(-c2ccccc2)n1	b-catenin transl 59
O=C(CNC(=O)c1ccc(F)cc1)Nc1ccccc1C(F)(F)F	none (no result: Hsp70 act, Autophagy mod, MT stabilizer)
CCN(CC)c1ccc(/C=C(\C#N)c2ccccn2)cc1	MT stabilizer 21.5 (no result: b-catenin transl)
CC(=O)NCCC(=O)NCc1ccc(F)cc1	none (no result: b-catenin transl)
O=C(NCc1cccs1)C1CCCN(S(=O)(=O)c2cnc[nH]2)C1 (stereo not drawn)	Autophagy mod active (no result: b-catenin transl)
Cc1ccc2c(c1C)NC(=O)C21N2CCCC2C(C(=O)c2ccc3ccccc3c2)C12C(=O)Nc1ccccc12 (stereo not drawn)	none (no result: Hsp70 act, Autophagy mod, MT stabilizer)
O=S(=O)(c1ccc2nc(-c3ccccc3)[nH]c2c1)N1CCN(c2ccc(Cl)cc2)CC1	MT stabilizer 16.0
COc1cccc2c(=O)cc(C)n(CC(=O)Nc3cccc(C)c3)c12	none
CN(C)CCCNc1cc(C(C)(C)C)nc2c(-c3ccccc3)cnn12	none (no result: Hsp70 act, Autophagy mod, MT stabilizer)
CCN(CC)S(=O)(=O)c1cccc(C(=O)NCCCn2ccnc2)c1	none (no result: Hsp70 act, Autophagy mod, MT stabilizer)
COc1ccccc1N/C=C/c1onc(C)c1[N+](=O)[O-]	Autophagy mod active
O=S(=O)(Nc1nc2ccccc2nc1NCC1CCCO1)c1cccc(Cl)c1 (stereo not drawn)	none (no result: Hsp70 act, Autophagy mod, MT stabilizer)
CCOc1ccc2[nH]c(=O)c(C(c3nnnn3C3CCCCC3)N3CCN(C)CC3)cc2c1 (stereo not drawn)	Autophagy mod active
Cc1ccc(-c2cc(Cc3ccccn3)c(=O)[nH]n2)cc1	none (no result: Hsp70 act, Autophagy mod, MT stabilizer)
COc1cc2[nH]c(=S)nc(NC3CCCC3)c2cc1OC	none
CC(C)(C)c1ccc(NNC(=O)C2CCC2)cc1	none (no result: Hsp70 act, Autophagy mod, MT stabilizer)
Cc1cc(=O)oc2cc(NC(=O)c3cc4ccccc4o3)ccc12	Autophagy mod active
COc1cc(N2CCCC2)c(OC)cc1/C=C(/C#N)c1cccc(F)c1	Autophagy mod active
Cc1cc(NC(=O)CSc2nc(-c3cccs3)cc(C(F)(F)F)n2)no1	none
COc1ccc(-c2nn(-c3ccccc3)cc2CNC(=O)c2cccc([N+](=O)[O-])c2)cc1	none
COc1ccccc1C(=O)N1CCN(Cc2cn[nH]c2-c2ccc(F)cc2F)CC1	none
COC(=O)C(=O)/C=C(\O)c1c(C)cc(C)cc1C	none (no result: Hsp70 act, Autophagy mod, MT stabilizer)
COc1ccc(NC2=C(NCCO)C(=O)c3ccccc3C2=O)cc1	MT stabilizer 21
O=C(NCc1cccc(C(F)(F)F)c1)C1CC(c2ccc(C(F)(F)F)cc2)=NO1 (stereo not drawn)	none (no result: Hsp70 act, Autophagy mod, MT stabilizer)
COc1ccc(Nc2ccc3c(c2)=NC2(CCCCC2)[N+]=3[O-])cc1	Autophagy mod active
O=C(COc1ccc(Cl)cc1Cl)c1ccc[nH]1	none (no result: Hsp70 act, Autophagy mod, MT stabilizer)
CSc1ccc(/C=N/NC(=O)c2ccccc2Cl)cc1	MT stabilizer 15
Cc1cc(Cl)ccc1OC(C)C(=O)Nc1ccccc1N1CCOCC1 (stereo not drawn)	Autophagy mod active
Cc1ccc(C(=O)CSC2=C(C#N)C(c3ccco3)C3=C(CCCC3=O)N2)cc1 (stereo not drawn)	b-catenin transl 130, MT stabilizer 20
Nc1nn(-c2cccc(F)n2)cc1-c1ccccc1	none
CCOC(=O)c1[nH]c(C)c(C(=O)c2ccc(C)cc2)c1C	MT stabilizer 44 (no result: b-catenin transl)
CCOc1ccccc1NC(=O)c1cccc(NC(=O)c2ccco2)c1	b-catenin transl 72.1, Autophagy mod active, MT stabilizer 40.9
CCOC(=O)/C(C#N)=C(\O)c1ccc(NC(=O)c2ccc([N+](=O)[O-])cc2)cc1	none (no result: Hsp70 act, Autophagy mod, MT stabilizer)
Cc1cc(C)n2nc(C(=O)Nc3ccc(S(=O)(=O)N(C)C)cc3)nc2n1	none (no result: Hsp70 act, Autophagy mod, MT stabilizer)
CCCN1CCC(=NNc2ccc(S(=O)(=O)N3CCOCC3)cc2[N+](=O)[O-])CC1	b-catenin transl 119.8, MT stabilizer 14.0
O=C(OCCN1CCCCC1)c1ccccc1Cl	none
COc1ccc(C2C=C(c3ccc(Br)s3)Nc3ncnn32)cc1OC (stereo not drawn)	b-catenin transl 57.9, MT stabilizer 29.2
O=C(Nc1ccccc1)C1=C(O)CC(c2ccco2)CC1=Nc1ccccc1 (stereo not drawn)	none (no result: b-catenin transl)
COC(=O)c1ccc(NC(=O)[C@H](C)NC(N)=O)cc1	none (no result: Hsp70 act, Autophagy mod, MT stabilizer)
COC(=O)/C(=C\c1ccc(O)cc1)c1nc2ccccc2[nH]1	none
c1ccc(CSc2ccc(-c3ccccn3)nn2)nc1	none
COCCOc1cc2ncnc(N3CCC(C(=O)O)CC3)c2cc1OCCOC	none (no result: Hsp70 act, Autophagy mod, MT stabilizer)
